In the M2OR odorant receptor database:
Where a chain is given by its changes, count along the chain named.

How the values were obtained:
Settings in all cases: stereoisomer not certain
[1] = target: T1, OR1D5 (Homo sapiens) (UniProt P58170)
T1 sequence (whole entry): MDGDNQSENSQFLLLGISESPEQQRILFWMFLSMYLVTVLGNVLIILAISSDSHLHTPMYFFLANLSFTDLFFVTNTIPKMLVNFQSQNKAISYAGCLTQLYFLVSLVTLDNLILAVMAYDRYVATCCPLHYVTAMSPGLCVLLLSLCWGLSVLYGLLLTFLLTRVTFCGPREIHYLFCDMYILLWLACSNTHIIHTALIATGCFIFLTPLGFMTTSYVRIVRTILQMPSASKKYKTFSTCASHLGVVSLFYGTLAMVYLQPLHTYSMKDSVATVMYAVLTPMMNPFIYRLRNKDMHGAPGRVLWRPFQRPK
Outline: (§1)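 Transient luciferase assays in mammalian cell lines were common, though methods varied by source. The values come from published papers and their supplementary material, with extra details from the original authors when needed. Responsive refers to a measured signal the original authors judged statistically different from baseline, and non-responsive (inactive) to the remainder.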

[2] = target: T2, OR1E1 (Homo sapiens) (UniProt P30953)
T2 sequence (whole entry): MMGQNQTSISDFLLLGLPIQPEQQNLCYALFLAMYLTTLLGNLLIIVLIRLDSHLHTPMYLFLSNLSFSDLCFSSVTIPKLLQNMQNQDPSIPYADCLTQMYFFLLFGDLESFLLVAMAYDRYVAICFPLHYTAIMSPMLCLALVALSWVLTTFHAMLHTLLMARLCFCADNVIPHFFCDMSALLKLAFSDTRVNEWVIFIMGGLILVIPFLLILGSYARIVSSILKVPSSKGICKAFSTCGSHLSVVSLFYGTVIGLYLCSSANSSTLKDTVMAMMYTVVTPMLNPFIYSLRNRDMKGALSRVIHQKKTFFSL
Outline: as §1

[3] = target: T3, OR1E2 (Homo sapiens) (UniProt P47887)
T3 sequence (whole entry): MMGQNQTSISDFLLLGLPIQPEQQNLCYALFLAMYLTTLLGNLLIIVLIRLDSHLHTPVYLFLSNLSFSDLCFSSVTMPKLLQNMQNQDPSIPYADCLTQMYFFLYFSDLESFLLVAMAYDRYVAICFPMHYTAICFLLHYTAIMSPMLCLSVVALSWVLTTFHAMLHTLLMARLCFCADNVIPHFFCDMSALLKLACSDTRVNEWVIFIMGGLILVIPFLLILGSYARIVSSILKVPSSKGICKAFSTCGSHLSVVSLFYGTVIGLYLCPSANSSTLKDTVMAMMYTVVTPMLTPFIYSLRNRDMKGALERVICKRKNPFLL
Outline: as §1

[4] = test system: T4, OR1E2
T4 sequence (whole entry): T3 sequence (whole entry) with C27R
Outline: as §1

[5] = target: T5, OR1F1 (Homo sapiens) (UniProt O43749)
T5 sequence (whole entry): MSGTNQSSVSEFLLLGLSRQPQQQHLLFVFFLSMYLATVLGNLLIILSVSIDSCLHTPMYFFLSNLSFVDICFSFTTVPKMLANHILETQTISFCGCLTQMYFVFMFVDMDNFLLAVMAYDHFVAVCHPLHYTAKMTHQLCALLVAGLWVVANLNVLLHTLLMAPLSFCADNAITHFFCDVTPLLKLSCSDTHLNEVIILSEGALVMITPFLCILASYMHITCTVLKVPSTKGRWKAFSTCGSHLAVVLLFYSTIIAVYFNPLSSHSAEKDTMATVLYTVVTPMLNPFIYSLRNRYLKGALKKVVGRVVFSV
Outline: as §1

[6] = target: T6, OR1F12P (Homo sapiens) (UniProt Q8NHA8)
T6 sequence (whole entry): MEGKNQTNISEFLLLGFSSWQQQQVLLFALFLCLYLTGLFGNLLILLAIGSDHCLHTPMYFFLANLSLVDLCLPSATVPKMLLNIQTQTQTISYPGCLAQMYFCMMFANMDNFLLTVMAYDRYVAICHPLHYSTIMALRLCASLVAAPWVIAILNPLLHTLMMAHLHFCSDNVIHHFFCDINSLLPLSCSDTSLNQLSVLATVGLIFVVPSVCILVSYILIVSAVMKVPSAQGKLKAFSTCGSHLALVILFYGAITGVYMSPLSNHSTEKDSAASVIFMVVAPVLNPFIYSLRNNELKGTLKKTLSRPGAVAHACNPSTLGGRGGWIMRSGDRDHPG
Outline: as §1

[7] = test system: T7, OR1F1
T7 sequence (whole entry): T5 sequence (whole entry) with F75S
Outline: as §1

[8] = target: T8, OR1G1 (Homo sapiens) (UniProt P47890)
T8 sequence (whole entry): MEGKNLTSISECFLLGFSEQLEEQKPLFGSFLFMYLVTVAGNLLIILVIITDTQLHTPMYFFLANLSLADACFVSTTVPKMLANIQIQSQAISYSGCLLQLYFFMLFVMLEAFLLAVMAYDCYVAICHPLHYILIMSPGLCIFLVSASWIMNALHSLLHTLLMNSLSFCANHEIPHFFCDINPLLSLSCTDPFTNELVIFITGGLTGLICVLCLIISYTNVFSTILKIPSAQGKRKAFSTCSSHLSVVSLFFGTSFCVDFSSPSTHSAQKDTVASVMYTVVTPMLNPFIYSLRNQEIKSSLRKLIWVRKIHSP
Outline: as §1

[9] = target: T9, OR1I1 (Homo sapiens) (UniProt O60431)
T9 sequence (whole entry): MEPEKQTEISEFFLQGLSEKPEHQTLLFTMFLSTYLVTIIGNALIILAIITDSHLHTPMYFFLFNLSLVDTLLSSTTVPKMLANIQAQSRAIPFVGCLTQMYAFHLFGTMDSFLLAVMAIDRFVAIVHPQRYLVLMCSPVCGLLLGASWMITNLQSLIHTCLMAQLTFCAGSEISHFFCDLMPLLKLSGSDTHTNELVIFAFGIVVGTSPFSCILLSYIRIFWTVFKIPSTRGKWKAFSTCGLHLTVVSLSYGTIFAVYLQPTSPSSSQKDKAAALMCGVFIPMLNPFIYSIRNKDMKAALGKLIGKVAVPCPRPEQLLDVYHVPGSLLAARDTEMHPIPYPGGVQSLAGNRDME
Outline: as §1

[10] = target: T10, OR1J1 (Homo sapiens) (UniProt Q8NGS3)
T10 sequence (whole entry): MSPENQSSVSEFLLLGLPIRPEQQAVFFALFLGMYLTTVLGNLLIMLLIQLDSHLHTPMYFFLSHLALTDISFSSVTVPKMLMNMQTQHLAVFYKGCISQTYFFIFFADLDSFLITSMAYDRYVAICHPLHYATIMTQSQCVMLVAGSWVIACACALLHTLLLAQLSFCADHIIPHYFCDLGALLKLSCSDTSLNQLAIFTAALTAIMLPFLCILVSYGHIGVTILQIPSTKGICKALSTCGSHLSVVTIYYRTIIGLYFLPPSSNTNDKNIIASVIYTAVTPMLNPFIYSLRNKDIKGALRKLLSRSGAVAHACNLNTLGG
Outline: as §1

[11] = target: T11, OR1J2 (Homo sapiens) (UniProt Q8NGS2)
T11 sequence (whole entry): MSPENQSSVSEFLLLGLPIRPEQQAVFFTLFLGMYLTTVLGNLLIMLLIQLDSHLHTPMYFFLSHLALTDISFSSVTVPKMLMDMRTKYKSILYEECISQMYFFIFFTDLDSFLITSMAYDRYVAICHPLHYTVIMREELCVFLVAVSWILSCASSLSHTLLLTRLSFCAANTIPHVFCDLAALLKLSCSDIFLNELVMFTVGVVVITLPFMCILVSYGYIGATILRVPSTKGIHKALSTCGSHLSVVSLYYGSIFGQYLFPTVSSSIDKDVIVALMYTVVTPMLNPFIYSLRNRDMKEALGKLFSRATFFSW
Outline: as §1

[12] = target: T12, OR1J4 (Homo sapiens) (UniProt Q8NGS1)
T12 sequence (whole entry): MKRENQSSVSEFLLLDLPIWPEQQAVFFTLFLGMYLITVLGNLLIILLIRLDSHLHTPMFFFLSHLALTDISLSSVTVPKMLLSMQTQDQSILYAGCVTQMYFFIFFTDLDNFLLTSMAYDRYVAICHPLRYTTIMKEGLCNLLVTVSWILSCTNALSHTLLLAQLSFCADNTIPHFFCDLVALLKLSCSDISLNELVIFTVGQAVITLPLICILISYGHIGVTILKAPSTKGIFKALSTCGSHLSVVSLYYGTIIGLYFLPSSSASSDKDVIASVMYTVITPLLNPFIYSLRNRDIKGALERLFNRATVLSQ
Outline: as §1

[13] = target: T13, OR1K1 (Homo sapiens) (UniProt Q8NGR3)
T13 sequence (whole entry): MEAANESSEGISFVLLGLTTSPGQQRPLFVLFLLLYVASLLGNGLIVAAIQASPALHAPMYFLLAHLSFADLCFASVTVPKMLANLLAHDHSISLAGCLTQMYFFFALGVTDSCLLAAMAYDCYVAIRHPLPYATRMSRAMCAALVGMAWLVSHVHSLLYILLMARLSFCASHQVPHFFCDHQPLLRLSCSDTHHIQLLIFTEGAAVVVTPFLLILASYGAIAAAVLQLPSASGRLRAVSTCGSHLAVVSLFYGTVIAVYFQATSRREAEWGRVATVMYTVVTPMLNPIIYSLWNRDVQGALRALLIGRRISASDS
Outline: as §1

[14] = test system: T14, OR1L1
T14 sequence (whole entry): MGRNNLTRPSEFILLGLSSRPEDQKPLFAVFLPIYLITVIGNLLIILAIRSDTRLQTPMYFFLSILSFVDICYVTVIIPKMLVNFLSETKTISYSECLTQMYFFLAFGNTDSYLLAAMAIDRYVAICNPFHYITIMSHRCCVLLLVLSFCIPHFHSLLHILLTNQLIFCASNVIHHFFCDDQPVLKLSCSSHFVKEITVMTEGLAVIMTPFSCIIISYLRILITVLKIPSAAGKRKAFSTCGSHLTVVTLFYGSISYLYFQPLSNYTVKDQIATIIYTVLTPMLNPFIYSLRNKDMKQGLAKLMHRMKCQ
Outline: as §1
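Note: active if original authors judged signal statistically different from baseline.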

CCC1OC(C)=C(O)C1=O (stereo unspecified)
odorant receptor agonist call [1]: inactive | odorant receptor agonist call [2]: inactive | odorant receptor agonist call [3]: inactive | odorant receptor agonist call [4]: inactive | odorant receptor agonist call [5]: inactive | odorant receptor agonist call [6]: inactive | odorant receptor agonist call [7]: inactive | odorant receptor agonist call [8]: inactive | odorant receptor agonist call [9]: inactive | odorant receptor agonist call [10]: inactive | odorant receptor agonist call [11]: inactive | odorant receptor agonist call [12]: inactive | odorant receptor agonist call [13]: inactive | odorant receptor agonist call [14]: inactive

CCCCCCCC(=O)[O-].[H+]
odorant receptor agonist call [8]: inactive

CCCC(S)CCOC(C)=O (stereo unspecified)
odorant receptor agonist call [1]: inactive | odorant receptor agonist call [2]: inactive | odorant receptor agonist call [3]: inactive | odorant receptor agonist call [4]: inactive | odorant receptor agonist call [5]: inactive | odorant receptor agonist call [6]: inactive | odorant receptor agonist call [7]: inactive | odorant receptor agonist call [8]: inactive | odorant receptor agonist call [9]: inactive | odorant receptor agonist call [10]: inactive | odorant receptor agonist call [11]: inactive | odorant receptor agonist call [12]: inactive | odorant receptor agonist call [13]: inactive | odorant receptor agonist call [14]: inactive

CCCCCCCCO
odorant receptor agonist call [8]: active

CCCCCCCCCCCC=O
odorant receptor agonist call [8]: inactive

CCCCCCCC(C)=O
odorant receptor agonist call [8]: active

CCCCCCC(=O)[O-].[H+]
odorant receptor agonist call [8]: inactive

c1ccc2[nH]ccc2c1
odorant receptor agonist call [8]: inactive

CC(C)=CCCC(C)=CC#N
odorant receptor agonist call [8]: inactive

CCC(=O)O
odorant receptor agonist call [8]: inactive

CCCCCC(O)CC (stereo unspecified)
odorant receptor agonist call [8]: active

CCCCCCCCCCC(C)=O
odorant receptor agonist call [8]: inactive

CCCCCCCO
odorant receptor agonist call [8]: active

CCCCCC1COCCC1OC(C)=O (stereo unspecified)
odorant receptor agonist call [8]: inactive

CC(=O)C=CC1=C(C)CCCC1(C)C
odorant receptor agonist call [8]: inactive

CC(CC=O)c1ccc(C(C)(C)C)cc1 (stereo unspecified)
odorant receptor agonist call [8]: inactive

CCCCCCC(C)=O
odorant receptor agonist call [8]: inactive

C=CC(C)(O)CCC=C(C)CCC=C(C)C (stereo unspecified)
odorant receptor agonist call [8]: inactive

CC12CCC(CC1=O)C2(C)C (stereo unspecified)
odorant receptor agonist call [8]: active

CCCCCCCCCCO
odorant receptor agonist call [8]: active

CCCCCCCCC(C)=O
odorant receptor agonist call [8]: inactive

CCCC(=O)SC
odorant receptor agonist call [8]: active

COc1nccnc1CC(C)C
odorant receptor agonist call [8]: inactive

COC1CC2CC1C1CC(C=O)CC21 (stereo unspecified)
odorant receptor agonist call [8]: inactive

c1ccc2scnc2c1
odorant receptor agonist call [8]: active

COc1ccccc1
odorant receptor agonist call [8]: inactive

CCCCCCCCC(=O)OC
odorant receptor agonist call [8]: active

CCCCCCCC(=O)OC
odorant receptor agonist call [8]: active

CC(=O)C(C)O (stereo unspecified)
odorant receptor agonist call [8]: active

CCCCCC=O
odorant receptor agonist call [8]: active

CCCCCCCCCCCC(=O)O
odorant receptor agonist call [8]: inactive

O=c1ccc2ccccc2o1
odorant receptor agonist call [8]: active

CCCCCCCCC(=O)O
odorant receptor agonist call [8]: active

C=CCOC(=O)COCCC(C)C
odorant receptor agonist call [8]: inactive

CCCCCCCCC(=O)OCC
odorant receptor agonist call [8]: active

CCCCCCCCC(OC(C)=O)OC(C)=O
odorant receptor agonist call [8]: active

C=C(C)C1CC=C(C)CC1 (stereo unspecified)
odorant receptor agonist call [8]: active

CCCCCCC(=O)OC
odorant receptor agonist call [8]: inactive

CCOC(=O)C(C)C
odorant receptor agonist call [8]: inactive

CCCCC(CC)CO (stereo unspecified)
odorant receptor agonist call [8]: active
